From ChEMBL document CHEMBL4229408 (Bioorg Med Chem, 2018)

Tests used:
[1] = Antiproliferative activity against human CAR cells after 48 hrs by MTT assay; assay type: functional, cell-based
Summary of the method: (§1)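 CAR cells (CAL27 made cisplatin-resistant by 10 cycles of 10–80 μM cisplatin) kept in DMEM/10% FBS with 80 μM cisplatin. Seeded 2×10^4 cells/well and exposed to 0, 25, 50, 75 and 100 μM for 48 or 72 h, with 0.5% DMSO as vehicle. MTT (500 μg/ml) added for 4 h at 37 °C, formazan dissolved in DMSO, A570 read as % of control, IC50 derived.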

[2] = Antiproliferative activity against human CAR cells after 72 hrs by MTT assay; assay type: functional, cell-based; summary of the method: as §1
[3] = Antitumor activity against human CAR cells xenografted in BALB/c nude mouse assessed as tumor weight at 25 mg/kg, po qd administered for 30 days measured on day 31 relative to control; assay type: functional
Summary of the method: (§2)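 Male BALB/c nude mice, four weeks old, implanted subcutaneously in the flank with CAR cells (cisplatin-resistant CAL27 kept in 80 μM cisplatin), 1×10^7 cells/mouse in 0.2 mL medium:Matrigel 1:1. Dosing began at ~50 mm3 tumors (day 22), eight mice/group, oral once daily for 30 days; vehicle 1,2-propanediol. Sacrificed day 31; excised tumors weighed, compared to vehicle controls.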

[4] = Antitumor activity against human CAR cells xenografted in BALB/c nude mouse assessed as inhibition of tumor weight at 50 mg/kg, po qd administered for 30 days measured on day 31 relative to control; assay type: functional; parameters: scale not given: the % may be the effect or the level left; summary of the method: as §2
[5] = Antitumor activity against human CAR cells xenografted in BALB/c nude mouse assessed as inhibition of tumor weight at 100 mg/kg, po qd administered for 30 days measured on day 31 relative to control; assay type: functional; parameters: scale not given: the % may be the effect or the level left; summary of the method: as §2
[6] = test system: Mus musculus; assay: Toxicity in BALB/c nude mouse xenografted with human CAR cells assessed as change in body weight at 25 to 100 mg/kg, po qd administered for 30 days measured during compound dosing; assay type: organism-based; conditions: in vivo, 720 h
Summary of the method: (§3)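 During the 30-day once-daily oral dosing (25–100 mg/kg) of CAR-xenografted nude mice, body weight, food intake and behaviour were tracked and compared with vehicle-treated controls.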

[7] = test system: Mus musculus; assay: Toxicity in BALB/c nude mouse xenografted with human CAR cells assessed as change in food consumption at 25 to 100 mg/kg, po qd administered for 30 days measured during compound dosing; assay type: organism-based; conditions: in vivo, 720 h; summary of the method: as §3
[8] = test system: Mus musculus; assay: Toxicity in BALB/c nude mouse xenografted with human CAR cells assessed as change in behavior at 25 to 100 mg/kg, po qd administered for 30 days measured during compound dosing; assay type: organism-based; conditions: in vivo, 720 h; summary of the method: as §3
[9] = test system: Mus musculus; assay: Toxicity in BALB/c nude mouse xenografted with human CAR cells assessed as total protein levels in blood at 25 mg/kg, po qd administered for 30 days measured on day 31 (reference value: 5.6 +/- 0.283 g/dL); assay type: organism-based; conditions: in vivo, 720 h
[10] = test system: Mus musculus; assay: Toxicity in BALB/c nude mouse xenografted with human CAR cells assessed as total protein levels in blood at 50 mg/kg, po qd administered for 30 days measured on day 31 (reference value: 5.6 +/- 0.283 g/dL); assay type: organism-based; conditions: in vivo, 720 h
[11] = test system: Mus musculus; assay: Toxicity in BALB/c nude mouse xenografted with human CAR cells assessed as total protein levels in blood at 100 mg/kg, po qd administered for 30 days measured on day 31 (reference value: 5.6 +/- 0.283 g/dL); assay type: organism-based; conditions: in vivo, 720 h
[12] = test system: Mus musculus; assay: Toxicity in BALB/c nude mouse xenografted with human CAR cells assessed as albumin levels in blood at 25 mg/kg, po qd administered for 30 days measured on day 31 (reference value: 3.45 +/- 0.138 g/dL); assay type: organism-based; conditions: in vivo, 720 h
[13] = test system: Mus musculus; assay: Toxicity in BALB/c nude mouse xenografted with human CAR cells assessed as albumin levels in blood at 50 mg/kg, po qd administered for 30 days measured on day 31 (reference value: 3.45 +/- 0.138 g/dL); assay type: organism-based; conditions: in vivo, 720 h
[14] = test system: Mus musculus; assay: Toxicity in BALB/c nude mouse xenografted with human CAR cells assessed as albumin levels in blood at 100 mg/kg, po qd administered for 30 days measured on day 31 (reference value: 3.45 +/- 0.138 g/dL); assay type: organism-based; conditions: in vivo, 720 h
[15] = test system: Mus musculus; assay: Toxicity in BALB/c nude mouse xenografted with human CAR cells assessed as blood urea nitrogen levels in blood at 25 mg/kg, po qd administered for 30 days measured on day 31 (reference value: 27.7 +/- 4.116 mg/dL); assay type: organism-based; conditions: in vivo, 720 h
[16] = test system: Mus musculus; assay: Toxicity in BALB/c nude mouse xenografted with human CAR cells assessed as blood urea nitrogen levels in blood at 50 mg/kg, po qd administered for 30 days measured on day 31 (reference value: 27.7 +/- 4.116 mg/dL); assay type: organism-based; conditions: in vivo, 720 h
[17] = test system: Mus musculus; assay: Toxicity in BALB/c nude mouse xenografted with human CAR cells assessed as blood urea nitrogen levels in blood at 100 mg/kg, po qd administered for 30 days measured on day 31 (reference value: 27.7 +/- 4.116 mg/dL); assay type: organism-based; conditions: in vivo, 720 h
[18] = test system: Mus musculus; assay: Toxicity in BALB/c nude mouse xenografted with human CAR cells assessed as creatinine levels in blood at 25 mg/kg, po qd administered for 30 days measured on day 31 (reference value: 1 +/- 0.18 mg/dL); assay type: organism-based; conditions: in vivo, 720 h
[19] = test system: Mus musculus; assay: Toxicity in BALB/c nude mouse xenografted with human CAR cells assessed as creatinine levels in blood at 50 mg/kg, po qd administered for 30 days measured on day 31 (reference value: 1 +/- 0.18 mg/dL); assay type: organism-based; conditions: in vivo, 720 h
[20] = test system: Mus musculus; assay: Toxicity in BALB/c nude mouse xenografted with human CAR cells assessed as creatinine levels in blood at 100 mg/kg, po qd administered for 30 days measured on day 31 (reference value: 1 +/- 0.18 mg/dL); assay type: organism-based; conditions: in vivo, 720 h
[21] = test system: Mus musculus; assay: Toxicity in BALB/c nude mouse xenografted with human CAR cells assessed as uric acid levels in blood at 25 mg/kg, po qd administered for 30 days measured on day 31 (reference value: 4.65 +/- 0.864 mg/dL); assay type: organism-based; conditions: in vivo, 720 h
[22] = test system: Mus musculus; assay: Toxicity in BALB/c nude mouse xenografted with human CAR cells assessed as uric acid levels in blood at 50 mg/kg, po qd administered for 30 days measured on day 31 (reference value: 4.65 +/- 0.864 mg/dL); assay type: organism-based; conditions: in vivo, 720 h
[23] = test system: Mus musculus; assay: Toxicity in BALB/c nude mouse xenografted with human CAR cells assessed as uric acid levels in blood at 100 mg/kg, po qd administered for 30 days measured on day 31 (reference value: 4.65 +/- 0.864 mg/dL); assay type: organism-based; conditions: in vivo, 720 h
[24] = test system: Mus musculus; assay: Toxicity in BALB/c nude mouse xenografted with human CAR cells assessed as glucose levels in blood at 25 mg/kg, po qd administered for 30 days measured on day 31 (reference value: 180 +/- 10.392 mg/dL); assay type: organism-based; conditions: in vivo, 720 h
[25] = test system: Mus musculus; assay: Toxicity in BALB/c nude mouse xenografted with human CAR cells assessed as glucose levels in blood at 50 mg/kg, po qd administered for 30 days measured on day 31 (reference value: 180 +/- 10.392 mg/dL); assay type: organism-based; conditions: in vivo, 720 h
[26] = test system: Mus musculus; assay: Toxicity in BALB/c nude mouse xenografted with human CAR cells assessed as glucose levels in blood at 100 mg/kg, po qd administered for 30 days measured on day 31 (reference value: 180 +/- 10.392 mg/dL); assay type: organism-based; conditions: in vivo, 720 h
[27] = Prodrug conversion in Sprague-Dawley rat whole blood assessed as formation of pterostilbene-4'-O-sulfate by measuring Tmax of metabolite at 100 mg/kg, po using HPbetaCD, PEG300, H2O formulation at 20:10:70 by LC-MS method; assay type: ADME, organism-based; conditions: in vivo
Summary of the method: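 Male Sprague-Dawley rats (200–220 g), n = 3, given a single oral 100 mg/kg dose in HPβCD:PEG300:H2O 20:10:70 (10 mg/mL). Tail-vein blood collected into heparin at 0.5–24 h (0.5, 1, 1.5, 2, 3, 4, 5, 6, 8, 24 h).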

COc1ccc(/C=C/c2cc(OC(=O)C(C)(CO)CO)cc(OC(=O)C(C)(CO)CO)c2)cc1
IC50 [1]: 73.9 µM
IC50 [2]: 70.8 µM

COc1cc(O)cc(/C=C/c2ccc(OC(=O)C(C)(CO)CO)cc2)c1
IC50 [2]: 64 µM

CC(CO)(CO)C(=O)Oc1ccc(/C=C/c2cc(OC(=O)C(C)(CO)CO)cc(OC(=O)C(C)(CO)CO)c2)cc1
IC50 [2]: 124 µM

CC(CO)(CO)C(=O)Oc1cc(O)cc(/C=C/c2ccc(O)cc2)c1
IC50 [1]: 54.9 µM

COc1cc(/C=C/c2ccc(OC(=O)C(C)(CO)CO)cc2)cc(OC(C)=O)c1
IC50 [1]: 52 µM
IC50 [2]: 50.3 µM

COc1cc(/C=C/c2ccc(OC(=O)C(C)(CO)CO)cc2)cc(OC)c1
IC50 [1]: 73.2 µM
IC50 [2]: 32.6 µM
Activity [3]: 60%
Activity [4]: 47%
Activity [5]: 22%
Activity [6]: Non-Toxic
Activity [7]: Non-Toxic
Activity [8]: Non-Toxic
Activity [9]: 5.383 g/dL
Activity [10]: 5.583 g/dL
Activity [11]: 5.283 g/dL
Activity [12]: 3.666 g/dL
Activity [13]: 3.417 g/dL
Activity [14]: 3.4 g/dL
Activity [15]: 28.2 mg/dL
Activity [16]: 30.95 mg/dL
Activity [17]: 29.25 mg/dL
Activity [18]: 1.133 mg/dL
Activity [19]: 0.91 mg/dL
Activity [20]: 0.83 mg/dL
Activity [21]: 4.567 mg/dL
Activity [22]: 5.45 mg/dL
Activity [23]: 5.05 mg/dL
Activity [24]: 181.333 mg/dL
Activity [25]: 172.5 mg/dL
Activity [26]: 196.5 mg/dL
Tmax [27]: 2 h

CC(=O)Oc1cc(/C=C/c2ccc(OC(=O)C(C)(CO)CO)cc2)cc(OC(C)=O)c1
IC50 [1]: 103 µM
IC50 [2]: 116 µM

CC(=O)Oc1cc(/C=C/c2ccc(OC(=O)C(C)(CO)CO)cc2)cc(OC(=O)C(C)(CO)CO)c1
IC50 [1]: 122 µM
IC50 [2]: 119 µM

COc1cc(/C=C/c2ccc(OC(=O)C(C)(CO)CO)cc2)cc(OC(=O)C(C)(CO)CO)c1
IC50 [1]: 56.5 µM
IC50 [2]: 59.8 µM

COc1ccc(/C=C/c2cc(OC)cc(OC(=O)C(C)(CO)CO)c2)cc1
IC50 [1]: 64.2 µM
IC50 [2]: 67.3 µM

COc1ccc(/C=C/c2cc(O)cc(OC)c2)cc1
IC50 [1]: 100 µM
IC50 [2]: 98.3 µM

Oc1ccc(/C=C/c2cc(O)cc(O)c2)cc1 [RESVERATROL]
IC50 [2]: 88.3 µM
